# Source: PubChem BioAssay
# Shown are actives, neighbours in structure and some others; about 2.2% of the full set was active somewhere.
# Myeloid diff MLP – induction of myeloid progenitor differentiation, primary screen, cell-based, flow cytometry, MLPCN library; 360,000 compounds, 1% hits; calls only at 10 µM; AID 624256, 2012; ER-HoxA9 myeloid progenitors, lysozyme-GFP differentiation;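 active = normalized GFP-positive differentiation at or above the plate's own cutoff, the solvent-only control mean plus 3 SD; inconclusive = no clear call, values can overlap the other calls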;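 note: cells exposed to compound for four days before flow analysis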
# CSN deneddyl inh – inhibitors of CSN-mediated cullin deneddylation, primary screen, biochemical, fluorescence polarization, uHTS | COP9 signalosome complex subunit 5 (Homo sapiens), Q92905 | Purified CSN, SCF-Nedd8-OG deneddylation | inhibition, % at 12.5 µM | 360,000 compounds, 0.38% hits;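 active = pattern-corrected inhibition above about 35%, with an unprinted fluorescence ratio check between 0.5 and 1.5, limit read from the data, passing the limit was not always enough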
#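 Assay system: HEK293T-derived human Csn5 enzyme; quantity: 0.24 nM enzyme; medium: Tris/NaCl/DTT buffer, pH 7.5; also added: substrate SCFSkp2-Nedd8OG, 10 nM; doses: 12.5 µM compound; schedule: 90 min reaction at room temperature; signal: FP; read-out: % inhibition of substrate cleavage by Csn5; benchmarks: substrate-only high control, full reaction low control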
# Granule exo inh – LAMP-1 surface exposure blockers, TALL-104 cells – cell-based, flow cytometry, MLPCN library, primary screen. TALL-104 LAMP-1 surface exposure; cells stimulated with thapsigargin and PMA. inhibition, % at 10 µM. 360,000 compounds, 0.66% hits. AID 651702, 2012;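 active = inhibition above about 55%, limit read from the data; inconclusive = no clear call, values can overlap the other calls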
# HNF4A DNA FP – change in binding of human HNF4A to DNA, primary screen, biochemical, fluorescence polarization, FITC-DNA; AID 1224865, 2016; Hepatocyte nuclear factor 4-alpha (Homo sapiens), P41235; activity change, % at 10 µM; 1 h; 360,000 compounds, 0.3% hits; in the data active = activity change above about 30%, passing the limit was not always enough
# Target sequence (P41235 whole entry, looked up): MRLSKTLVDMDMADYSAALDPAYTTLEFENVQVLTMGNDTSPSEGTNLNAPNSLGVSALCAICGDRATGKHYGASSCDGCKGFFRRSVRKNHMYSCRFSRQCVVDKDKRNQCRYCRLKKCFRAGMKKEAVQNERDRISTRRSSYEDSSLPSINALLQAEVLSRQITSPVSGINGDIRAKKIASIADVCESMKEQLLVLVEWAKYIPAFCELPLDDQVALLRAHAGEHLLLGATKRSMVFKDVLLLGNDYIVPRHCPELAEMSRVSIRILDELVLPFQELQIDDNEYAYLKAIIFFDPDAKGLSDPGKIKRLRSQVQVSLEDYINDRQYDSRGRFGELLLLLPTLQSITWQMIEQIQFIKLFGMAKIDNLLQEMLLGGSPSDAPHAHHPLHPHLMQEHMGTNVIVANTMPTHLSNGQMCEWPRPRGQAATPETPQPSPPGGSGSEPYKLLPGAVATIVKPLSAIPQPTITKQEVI
# A number is an active result; n = inactive; u = inconclusive; x = no result shown; + = active, no number; ! = a repeat was not active.
SMILES,Myeloid diff MLP,CSN deneddyl inh,Granule exo inh,HNF4A DNA FP
Cc1cc(C)nc(-n2ncc3c2CC(c2ccccc2)CC3=O)n1 (centres undefined),n,n,n,n
Nc1ccc(C(=O)NCC(=O)O)cc1,+,n,n,n
Cn1cccc1/C=C1\SC(=S)N(Nc2ccccc2)C1=O,n,n,n,58
CC1(Br)C(Sc2ccccc2[N+](=O)[O-])=Nc2ccccc21 (centres undefined),n,n,71.9,n
CN(C)S(=O)(=O)N1CCC(Oc2ccc(C(=O)N3CCCCCC3)cc2)CC1,+,n,n,n
Oc1ccc(Br)cc1-c1cc(-c2ccccc2)n[nH]1,n,n,n,n
COc1cccc(N2CCN(CC(=O)C34CC5CC(CC(C5)C3)C4)CC2)c1,n,n,n,n
CC(C)(C)C(=O)Nc1ccc(N2CCN(C(=O)c3cccs3)CC2)cc1,+,n,n,n
O=c1sc(Nc2ccccc2)nc2ccsc12,n,n,n,n
C(=N\Nc1nc2ccccc2[nH]1)/c1ccc2ncccc2c1,+,n,n,n
COc1cccc(OC)c1C(=O)Nc1ccc(N2CCN(C(=O)c3cccs3)CC2)cc1,n,n,n,n
CC1(c2ccccc2)NC(=O)N(CC(=O)Nc2ccccc2N2CCCC2)C1=O (centres undefined),n,n,n,n
COc1ccc2cc(CN(CC3CCCO3)S(=O)(=O)c3ccc(C(C)=O)cc3)c(=O)[nH]c2c1 (centres undefined),+,n,n,n
Cc1ccc(O)c([C@H](CCN(C(C)C)C(C)C)c2ccccc2)c1,+!,n,n,n
CCNc1nc(NC(C)C)nc(NS(=O)(=O)c2ccc(N)cc2)n1,+,n,n,n
Cn1c(NCCN2CCCC2)nc2cc(-c3ccccc3)sc2c1=O,u,n,n,n
O=c1/c(=C\c2ccc(O)cc2)sc2n1C(c1ccccc1)C(c1ccccc1)=NN=2 (centres undefined),+,n,n,41
CCOC(=O)c1c(CN2CCN(c3ccccc3)CC2)oc2ccc(O)cc12,n,n,n,n
CCN(CC)c1ccc(/C=C/c2cc(-c3ccccc3)c3ccccc3n2)cc1,+,n,n,n
O=C(COc1ccccc1)Nc1sc2c(c1C(=O)NCc1cccnc1)CCCC2,x,41,n,n
Clc1cccc(-c2nc3ccc(Br)cn3c2Cc2ccsc2)c1,n,n,n,35
COc1ccccc1C(=O)Nc1nc2cc3c(cc2s1)OCO3,n,n,n,n
O=C(COC(=O)c1ccccc1)Nc1cccc(S(=O)(=O)N2CCCCC2)c1,n,n,n,n
CC(=O)OC1CC(C)N(C(=O)c2ccccc2)c2ccc(C)cc21 (centres undefined),n,n,n,n
COc1ccc2c(c1)C(SCC(=O)NCCc1ccc(Cl)cc1)CC(C)(C)O2 (centres undefined),+,n,n,n
SMILES,Myeloid diff MLP,CSN deneddyl inh,Granule exo inh,HNF4A DNA FP
O=C1CC2(CCOCC2)Oc2ccc3ccccc3c21,n,n,n,n
O=C(N/N=C/c1ccc([N+](=O)[O-])s1)c1cccc(Br)c1,+,n,n,n
Cc1ccc2c(c1C)-c1c(ccc(C)c1C)C(=O)C2=O,x,n,106,n
O=C(c1ccccc1)N1CCN(C(=O)c2cccnc2)CC1,+,n,n,n
C#CCOCCOCCOCCNc1nc(N2CCN(C(=O)CCCCCCCCCCNC(=O)[C@H](CCCCN)n3cc(C[C@@H](C)CC)nn3)CC2)nc(N2CCN(C(=O)CCCCCCCCCCNC(=O)[C@@H]([C@H](C)O)n3cc(C)nn3)CC2)n1,n,66,97,65
CCN(CC)C(=S)SSC(=S)N(CC)CC,u,n,64.2,x
CSCCC(=O)N1CCC(n2nccc2NC(=O)CCc2ccccc2)CC1,n,n,n,n
Cc1ccc(S(=O)(=O)N2CCCN(C)c3nc4ccccc4nc32)cc1,+,n,n,n
Cc1cc(C(=O)CCC(=O)N(C)CC(=O)Nc2c(Cl)cccc2Cl)c(C)s1,n,90,n,n
CC(OC(=O)CCN1C(=O)C2CC=CCC2C1=O)C(=O)c1ccc(F)cc1 (centres undefined),n,n,n,n
Cc1cc(NCc2ccccn2)n2ncc(-c3ccccc3)c2n1,n,n,n,n
O=C(Nc1ccc2c(c1)OCO2)c1cnc(Cl)c(Cl)c1,n,n,n,n
CC1(C)N=C(N)N=C(N)N1c1ccc(F)cc1F,+,n,n,n
COc1ccc(-c2cc(C(=O)N3CCN(c4ncccn4)CC3)c3ccccc3n2)c(OC)c1,n,n,n,n
CC(C)C(C(=O)O)N1C(=O)/C(=C/c2cccn2C)SC1=S (centres undefined),n,66,n,88
C#CCOCCOCCOCCNc1nc(N2CCN(C(=O)CCCCCCCCCCNC(=O)[C@H](CCCCN)n3cc(C[C@@H](C)CC)nn3)CC2)nc(N2CCN(C(=O)CCCCCCCCCCNC(=O)[C@H](CCCN=C(N)N)n3cc(C[C@@H](C)CC)nn3)CC2)n1,n,137,n,n
CCC(C)NC(=O)C1CC(=O)N(CCc2ccc(F)cc2)C1 (centres undefined),n,n,n,n
O=[N+]([O-])c1cccc(-c2ccc(/C=N/Nc3nc(N4CCCCC4)nc(N4CCCCC4)n3)o2)c1,n,n,n,n
Cc1cc(C)c(S(=O)(=O)/N=C2/C=C(SCC(=O)O)C(=O)c3ccccc32)cc1C,n,n,79,38
CN(C(=O)c1ccc(NC(=O)Cc2ccc(NC(=O)C3CCN(C(=O)C4CC4)CC3)cc2)cc1)C1CCCC1,n,n,n,n
COc1ccc(C(=O)NCCCNc2nc3cc(C)cc(C)c3cc2C#N)cc1,n,n,n,n
Cc1cc(C)c(OCC(=O)OCC(=O)NC2CCC(C)CC2)c(C)c1 (centres undefined),n,n,n,n
CSCCC(NC(=O)OCc1ccccc1)C(=O)NCc1cccnc1 (centres undefined),n,n,n,n
O=C(N/N=C/c1ccncc1)c1cccc(NC(=O)c2ccccc2Cl)c1,n,n,n,n
CCOC(=O)NC(=O)CSc1nc(C)cc(C(F)(F)F)c1C#N,+,n,n,n
SMILES,Myeloid diff MLP,CSN deneddyl inh,Granule exo inh,HNF4A DNA FP
O=C(COc1ccc(F)c(Cl)c1)N1CCCCCCC1,n,n,n,n
Cc1ccc(S(=O)(=O)CCC(=O)OCC(=O)NCC(=O)Nc2c(C)cc(C)cc2C)cc1,n,n,n,n
CC(C)(C)c1ccc(OCCC(=O)NNC(=O)c2ccccc2)cc1,n,n,n,n
Nc1nnc(SCC(=O)c2ccccc2)s1,n,n,n,n
O=C(O)C1OC1(c1ccccc1Cl)c1ccccc1Cl (centres undefined),n,n,n,n
COc1ccc(CCC(=O)NCCOc2ccccc2Cl)cc1,n,n,n,n
Cn1nnnc1SCc1nc2scc(-c3ccc(Cl)cc3)c2c(=O)[nH]1,n,n,n,39.2
CC(C)c1ccccc1NC(=O)COC(=O)Cc1c[nH]c2ccccc12,n,n,n,n
COc1ccccc1N(C(C)=O)C1=C(Cl)C(=O)c2ccccc2C1=O,x,n,60,n
COC(=O)c1sc(NC(=O)/C=C/c2ccccc2Cl)nc1C,n,n,n,47
O=C(NCCCN1C(=O)c2ccccc2C1=O)OCc1ccccc1,n,n,n,n
COc1ccc(OC)c(-c2c3cc(O)c(=O)cc-3oc3cc(O)c(O)cc23)c1,n,46,n,n
O=C(OCc1ccc(Br)cc1)c1cnc(Cl)c(Cl)c1,n,n,61,n
